The source made the active and inactive calls. No cut-off for these calls is given here.
Legend:
in vitro = details: human, HEK-293T cells
[1] = target: Ubiquitin-conjugating enzyme E2 D3 (Mus musculus) (UniProt P61079); assay: Inhibition of UbcH5c in mouse b.End3 cells assessed as decrease in TNF-alpha-mediated p65 phosphorylation preincubated for 2 hrs followed by TNF-alpha stimulation for 20 mins by Western blot analysis; type: cell-based
How it was run: (§1)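 bEnd.3 cells (DMEM, 10% FBS) were pretreated with compound at 2.5, 5 or 10 µM for 2 h, then stimulated with 20 ng/mL TNF-α (15 min in the methods, 20 min in the legend). Lysates were run on 10% SDS-PAGE and immunoblotted for phospho-IκBα, IκBα, phospho-p65 and p65, with GAPDH as loading control.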

[2] = target: Ubiquitin-conjugating enzyme E2 D3 (Mus musculus) (UniProt P61079); assay: Inhibition of UbcH5c in mouse b.End3 cells assessed as decrease in TNF-alpha-mediated IkB-alpha degradation preincubated for 2 hrs followed by TNF-alpha stimulation for 20 mins by Western blot analysis; type: cell-based
How it was run: as §1

[3] = target: Ubiquitin-conjugating enzyme E2 D3 (Mus musculus) (UniProt P61079); assay: Inhibition of UbcH5c in mouse b.End3 cells assessed as decrease in TNF-alpha-mediated IkB-alpha phosphorylation at 10 uM preincubated for 2 hrs followed by TNF-alpha stimulation for 20 mins by Western blot analysis; type: cell-based
How it was run: as §1

[4] = target: Ubiquitin-conjugating enzyme E2 D3 (Mus musculus) (UniProt P61079); assay: Inhibition of UbcH5c in mouse b.End3 cells assessed as decrease in TNF-alpha-mediated IkB-alpha phosphorylation preincubated for 2 hrs followed by TNF-alpha stimulation for 20 mins by Western blot analysis; type: cell-based
How it was run: as §1

[5] = target: Ubiquitin-conjugating enzyme E2 D3 (Mus musculus) (UniProt P61079); assay: Inhibition of UbcH5c in mouse b.End3 cells assessed as decrease in TNF-alpha-mediated IkB-alpha degradation at 10 uM preincubated for 2 hrs followed by TNF-alpha stimulation for 15 mins by Western blot analysis
[6] = target: T1, Ubiquitin-conjugating enzyme E2 D3 (Homo sapiens, UniProt P61077); assay: Inhibition of UbcH5c (unknown origin) at 1 uM preincubated for 15 mins followed by E1, Ub and ATP addition measured after 40 mins by Western blot analysis
T1 sequence (P61077 whole entry, looked up): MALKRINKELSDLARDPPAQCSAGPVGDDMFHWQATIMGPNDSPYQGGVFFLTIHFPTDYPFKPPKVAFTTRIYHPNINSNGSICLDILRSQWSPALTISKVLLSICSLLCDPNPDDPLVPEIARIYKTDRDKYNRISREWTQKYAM

[7] = target: T1, Ubiquitin-conjugating enzyme E2 D3; assay: Binding affinity to human recombinant UbcH5c by SPR analysis

Sequence of Ubiquitin-conjugating enzyme E2 D3 (Mus musculus) (P61079 whole entry, looked up): as the sequence (P61077 whole entry, looked up) above

Compound | cytotoxicity at 5 µM (in vitro) [%] | inhibition [3] | inhibition [5] | inhibition [6] | further results
C=C1C(=O)O[C@H]2c3c(C)c(OC(=O)/C=C/c4ccc(OC(F)(F)F)cc4)cc(C)c3CC[C@@H]12 | < 20 | – | – | – | –
C=C1C(=O)O[C@@H]2C3[C@@H](C)[C@@H](OC(=O)c4ccc(I)cc4)CC[C@]3(C)CC[C@@H]12 (some centres not stated) | < 20 | Active | Active | – | inhibition [1]: Dose-dependent effect; inhibition [2]: Dose-dependent effect; inhibition [4]: Dose-dependent effect
C=C1C(=O)O[C@H]2c3c(C)c(OC(=O)/C=C/c4cccnc4)cc(C)c3CC[C@@H]12 | < 20 | Active | Active | – | inhibition [1]: Dose-dependent effect; inhibition [2]: Dose-dependent effect; inhibition [4]: Dose-dependent effect
C=C1C(=O)O[C@@H]2C3[C@@H](C)[C@@H](OC(C)=O)CC[C@]3(C)CC[C@@H]12 (some centres not stated) | – | – | – | inactive | –
C=C1C(=O)O[C@H]2c3c(C)c(OC(=O)c4cccnc4)cc(C)c3CC[C@@H]12 | < 20 | – | – | – | –
C=C1C(=O)O[C@@H]2C3[C@@H](C)[C@@H](OC(=O)CCCC)CC[C@]3(C)CC[C@@H]12 (some centres not stated) | – | – | – | inactive | –
C=C1C(=O)O[C@H]2c3c(C)c(OCc4ccc(OC(F)(F)F)cc4)cc(C)c3CC[C@@H]12 | < 20 | – | – | – | –
C=C1C(=O)O[C@@H]2C3[C@@H](C)[C@@H](OC(=O)CC)CC[C@]3(C)CC[C@@H]12 (some centres not stated) | – | – | – | inactive | –
C=C1C(=O)O[C@@H]2C[C@]3(C)C(=C[C@H]12)[C@@H](C)CC[C@H]3O | – | Active | Active | – | Kd [7]: 2580 nM
C=C1C(=O)O[C@@H]2C3[C@@H](C)[C@@H](OC(=O)c4cccc(I)c4)CC[C@]3(C)CC[C@@H]12 (some centres not stated) | < 20 | Active | Active | – | inhibition [1]: Dose-dependent effect; inhibition [2]: Dose-dependent effect; inhibition [4]: Dose-dependent effect
C=C1C(=O)O[C@@H]2C3[C@@H](C)[C@@H](OC(=O)c4ccco4)CC[C@]3(C)CC[C@@H]12 (some centres not stated) | < 20 | – | – | – | –
C=C1C(=O)O[C@@H]2C3[C@@H](C)[C@@H](OC(=O)CCC)CC[C@]3(C)CC[C@@H]12 (some centres not stated) | – | – | – | inactive | –
C=C1C(=O)O[C@H]2c3c(C)c(OC(=O)/C=C/c4cccs4)cc(C)c3CC[C@@H]12 | < 20 | – | – | – | –
C=C1C(=O)O[C@@H]2C3=C(C)[C@@H](OC(=O)c4ccc(C)cc4)CC3[C@](C)(OC(C)=O)CC[C@@H]12 (some centres not stated) | < 20 | – | – | – | –
C=C1C(=O)O[C@@H]2C3=C(C)[C@@H](OC(=O)c4ccccc4)CC3[C@](C)(OC(C)=O)CC[C@@H]12 (some centres not stated) | < 20 | Active | Active | – | inhibition [1]: Dose-dependent effect; inhibition [2]: Dose-dependent effect; inhibition [4]: Dose-dependent effect
C=C1C(=O)O[C@@H]2C3[C@@H](C)[C@@H](OC(=O)C4CCCCC4)CC[C@]3(C)CC[C@@H]12 (some centres not stated) | – | – | – | inactive | –
C=C1C(=O)O[C@@H]2C3=C(C)[C@@H](OC(=O)/C=C/c4ccc(OCCC)cc4)CC3[C@](C)(OC(C)=O)CC[C@@H]12 (some centres not stated) | < 20 | – | – | – | –
C=C1C(=O)O[C@H]2c3c(C)c(OCc4ccccc4C(F)(F)F)cc(C)c3CC[C@@H]12 | < 20 | – | – | – | –
C=C1C(=O)O[C@@H]2C3=C(C)[C@@H](OC(=O)c4ccc(Cl)cc4)CC3[C@](C)(OC(C)=O)CC[C@@H]12 (some centres not stated) | < 20 | Active | Active | – | inhibition [1]: Dose-dependent effect; inhibition [2]: Dose-dependent effect; inhibition [4]: Dose-dependent effect
C=C1C(=O)O[C@@H]2C3[C@@H](C)[C@@H](OC(=O)C4CCCC4)CC[C@]3(C)CC[C@@H]12 (some centres not stated) | – | – | – | inactive | –
